In general, half-life refers to the time needed for the level to fall by half in the phase considered. Low values mean fast loss, high ones slow loss. For orientation: efflux ratio means the permeability from basolateral to apical divided by that in the opposite direction, in the common usage. For orientation: Papp B→A means the apparent permeability from the basolateral to the apical side of a cell layer. Broadly, the Papp A→B is how fast a substance crosses the layer from the apical side. One may read the IC50 as the midpoint of a concentration-inhibition curve. Usually solubility stands for how much of the substance goes into solution per volume. Higher therefore signals much dissolved substance.

Data on three compounds can be found in paper PMC5188857 (Brazilian Journal of Medical and Biological Research, 2016).

Each structure is given as a SMILES string. Several values for one entry are separate records, joined by “and”; a condition that tells them apart may be missing. Identical values can stand only once. Like-named read-outs stand apart in the source and are kept apart here.

One series relates to rat hepatocytes. Nature of the series: In vitro metabolism in rat hepatocytes. The note with it: rat hepatocytes, 0.5 µM. The class given is in vitro ADME.
A short description of series [1]: In vitro metabolism in rat hepatocytes. Format: in vitro ADME. The note with it: rat, hepatocytes.
A further series concerns mice motor coordination. In words: Rota-rod test. Format: in vivo. As to conditions: 10 µg/kg iv, 3, 10 and 30 min after administration. Summed up:
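Adult male Swiss Webster mice (~40 g) were trained 1 day and 1 h before testing. Only those staying ≥1 min without falling were used. Test compound (10 µg/kg) or saline was given iv via the orbital plexus, 6 mice per group. At 3, 10 and 30 min, falls were counted over a 4-min observation, with latency to each fall recorded.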
For orientation: The rotarod test checks motor coordination on a turning rod.

Series [2] in a line: Plasma protein binding by equilibrium dialysis, human plasma. As to conditions: 10 µM, means±SD, n=6. Format: in vitro ADME. Summed up: (§1)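 Equilibrium dialysis used plasma (human or rat) spiked with 10 µM test compound in the donor side against phosphate buffer in the acceptor side. Plates were sealed and incubated 6 h at 37°C, 60 rpm, 5% CO2. Diclofenac (5 µM) served as positive control. Bound percentage is given as mean±SD, n=6.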
On the technique in general: In equilibrium dialysis only unbound substance equilibrates across the membrane.

Another series can be described thus: Plasma stability, human. Format: in vitro ADME. Summed up:
(§2)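 Test-compound-spiked rat or human plasma was incubated 6 h at 37°C. Percent recovery was then determined, reported as mean±SD, n=6.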

The target in another series is CYP2D6 (Homo sapiens, UniProt P10635). Nature of the series: CYP profiling with purified isozyme. Format: in vitro ADME. As to conditions: purified human CYP2D6 isozyme (Cypex). Summed up: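 Purified human recombinant CYP isozyme ([…]) was pre-incubated 10 min, then run with 0.5 µM test compound and 2 mM NADPH in phosphate buffer at 37°C. CYP-specific probe substrates were incubated separately. Parent loss over time was measured by LC-MS/MS. Half-life came from nonlinear regression to a first-order decay equation.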

For another series, the system named is P-gp. In words: Permeability on MDCK-MDR1 cell monolayer. The class given is in vitro ADME. The note with it: dog, MDCK-MDR1.
For a further series, the system named is MDCK-MDR1 cells. Nature of the series: Permeability on MDCK-MDR1 cell monolayer. Format: in vitro ADME. As to conditions: MDCK-MDR1 monolayer, n=3.
A short description of series [3]: Permeability on MDCK-MDR1 cell monolayer. As to conditions: dog; for Papp B→A at 129 min: MDCK-MDR1; for Papp A→B at 129 min: MDCK-MDR1, Papp apical to basolateral, MDCK-MDR1 monolayer, n=3. Format: in vitro ADME.
For a further series, the target named is CYP3A4 (Homo sapiens, UniProt P08684). Nature of the series: CYP inhibition in human liver microsomes. The class given is in vitro ADME.
The nature of a further series: Solubility at pH 7.4. The class given is physicochemical. The note with it: 50 mM sodium phosphate buffer. Summed up:
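Working stock was spiked into 50 mM sodium phosphate buffer, pH 7.4, and held 2 h; concentrations up to 100 µM were tested. Samples were centrifuged at 1,000 g for 20 min at room temperature. Supernatant was diluted 1:1 in acetonitrile and quantified by LC-MS/MS (phenyl column, positive-ion MRM, internal standard).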

The next series has as its system human hepatocytes. Nature of the series: In vitro metabolism in human hepatocytes. The class given is in vitro ADME. The note with it: human hepatocytes, 0.5 µM, two separate experiments.
The nature of series [4]: In vitro metabolism in human hepatocytes. The class given is in vitro ADME. The note with it: human, hepatocytes.
A short description of series [5]: In vitro metabolism in human liver microsomes. Format: in vitro ADME. (Liver microsomes are vesicles of endoplasmic reticulum, rich in cytochrome P450 enzymes.)
The nature of a further series: Plasma stability, rat. Format: in vitro ADME. Summed up:
as §2

Series [6] can be described thus: In vitro metabolism in rat liver microsomes. Format: in vitro ADME.
Series [7] in a line: Plasma protein binding by equilibrium dialysis, rat plasma. Format: in vitro ADME. The note with it: 10 µM, means±SD, n=6. Summed up:
as §1

Another series deals with mice. Nature of the series: Acute toxicity test, single dose. The note with it: for Body temperature: 100 μg/kg ip. Format: in vivo. Summed up:
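Female Swiss Webster mice (25–30 g), 6 per condition, got a single ip dose of 100 μg/kg test compound, with saline controls. Behaviour, motor coordination, muscle tone, CNS and autonomic signs, water and food intake and lethality were scored during the first hour, at 2, 4 and 8 h, then daily to day 14. Anal-probe body temperature was taken before dosing and at 30 and 60 min.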

The conditions of series [8]: cited from earlier work.
The mark [9] stands for this setting: single dose 100 μg/kg ip, 14 days observation.

Sequence of CYP3A4 (P08684 whole entry): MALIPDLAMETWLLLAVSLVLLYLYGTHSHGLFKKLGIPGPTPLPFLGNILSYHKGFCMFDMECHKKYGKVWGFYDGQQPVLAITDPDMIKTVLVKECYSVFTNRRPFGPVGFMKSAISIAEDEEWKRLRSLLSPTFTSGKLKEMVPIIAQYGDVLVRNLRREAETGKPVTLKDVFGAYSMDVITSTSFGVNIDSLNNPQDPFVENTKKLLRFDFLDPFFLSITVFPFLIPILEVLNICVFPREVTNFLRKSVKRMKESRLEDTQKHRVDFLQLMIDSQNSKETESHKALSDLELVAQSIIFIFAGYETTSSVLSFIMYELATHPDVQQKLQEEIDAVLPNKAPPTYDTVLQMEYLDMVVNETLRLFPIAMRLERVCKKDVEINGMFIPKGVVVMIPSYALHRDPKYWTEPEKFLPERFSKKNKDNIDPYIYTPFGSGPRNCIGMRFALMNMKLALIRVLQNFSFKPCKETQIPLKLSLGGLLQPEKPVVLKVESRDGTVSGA
Sequence of CYP2D6 (P10635 whole entry): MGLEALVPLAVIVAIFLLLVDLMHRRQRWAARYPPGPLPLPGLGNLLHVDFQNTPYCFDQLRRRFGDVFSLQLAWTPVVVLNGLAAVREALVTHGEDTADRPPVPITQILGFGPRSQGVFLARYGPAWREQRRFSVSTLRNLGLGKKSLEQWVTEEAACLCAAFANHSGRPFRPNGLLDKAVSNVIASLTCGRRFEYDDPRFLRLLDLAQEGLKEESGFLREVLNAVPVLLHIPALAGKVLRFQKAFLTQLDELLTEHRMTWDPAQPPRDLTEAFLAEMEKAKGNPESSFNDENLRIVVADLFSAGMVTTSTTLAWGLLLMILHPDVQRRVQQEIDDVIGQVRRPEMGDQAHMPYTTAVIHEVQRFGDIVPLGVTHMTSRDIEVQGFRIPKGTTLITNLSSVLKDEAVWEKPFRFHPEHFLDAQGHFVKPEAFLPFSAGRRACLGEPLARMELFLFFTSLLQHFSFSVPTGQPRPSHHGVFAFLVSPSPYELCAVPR

On to `COc1ccc(CCN2CCN(c3ccccc3OC)CC2)cc1OC.Cl` [LDT5, 1-(2-methoxyphenyl)-4-[2-(3,4-dimethoxyphenyl)ethyl]piperazine monohydrochloride], for which the Intrinsic clearance in the series on rat hepatocytes was over 2 mL·min^-1·g liver^-1; in the series on human hepatocytes, < 0.2 mL·min^-1·g liver^-1 and 0.22 mL·min^-1·g liver^-1; in [5] (human liver microsomes, 0.5 µM), under 0.6 mL·min^-1·g liver^-1; in series [6] (rat liver microsomes, 0.5 µM, two separate experiments) it was 6.4 mL·min^-1·g liver^-1 and 6.7 mL·min^-1·g liver^-1. The half-life at 0.5 µM in series [1] is 11 min; on CYP2D6, 5 min; in [4], 120 min; in [5] (both, human, liver microsomes), over 30 min; in series [6] (male, Sprague Dawley, rat, liver microsomes), 10 min. Also, the “Effect on motor coordination (rota-rod)” value in the series with mice motor coordination was “no acute effect on mice motor coordination”. Also, the “Binding to plasma proteins” value was 73±1% in series [2] and 80±2% in series [7]. Moreover, the recovery at 6 h in “Plasma stability, human” is 91 ± 4%; in the series “Plasma stability, rat” it was 87 ± 4%. For the same compound, the efflux ratio at 129 min in the series with P-gp was determined as 1. The “Papp apical to basolateral” value in the series on MDCK-MDR1 cells was 32.2±1.1 ×10^-6 cm/s. The compound also had a Papp B→A at 129 min in [3] of 32.4 ± 1.1 ×10⁻⁶ cm/s. The compound further came in with a Papp A→B at 129 min in [3] of about 32 ×10⁻⁶ cm/s. Besides, the IC50 at CYP3A4 was over 100 µM; on CYP3A4 (read-out: IC50 CYP3A4, human liver microsomes, substrate testosterone), over 100 µM. This compound returned a solubility at 2 h in the series “Solubility at pH 7.4” of at least 100 µM. Moreover, the Body temperature amounted to 35.5±0.2 °C with mice (30 min after administration) and 35.17±0.31 °C in the series with mice (60 min after administration). For the same compound, the Changes in behavior result in the series on mice (setting [9]) is reported as “no changes in behavior”. Also, the Lethality result in the series with mice (setting [9]) is given as “no lethality”.
In series [3], `C=C[C@H]1C[N@@]2CC[C@H]1C[C@@H]2[C@@H](O)c1ccnc2ccc(OC)cc12` [quinidine, reference compound] displayed a Papp B→A at 129 min of 39.5 ± 2.8 ×10⁻⁶ cm/s and a Papp A→B at 129 min of 0.19 ± 0.05 ×10⁻⁶ cm/s.
On to `CCOc1ccccc1OCCN[C@H](C)Cc1ccc(OC)c(S(N)(=O)=O)c1` [tamsulosin], for which the “Binding to human plasma proteins” value in series [8] is “around 99%”.
